From publication PMC4445677 (Journal of the American Chemical Society, 2014)
Entries after “also recorded” stand apart in the source; their conditions may differ.

Assays:
KA-ARTD2 = test: Auto-ADP-ribosylation, KA-ARTD2; format: biochemical, human; conditions: lysine to alanine mutant
WT-ARTD6 = conditions: up to 250 μM
KA-ARTD6 = conditions: lysine to alanine mutant
WT-ARTD1 = test: Auto-ADP-ribosylation by click conjugation to biotin-azide reporter, WT-ARTD1; format: biochemical, human; conditions: NAD+ analogue as substrate; up to 250 μM for 5-Et-6-a-NAD+
WT-ARTD2 = test: Auto-ADP-ribosylation, WT-ARTD2; format: biochemical, human; conditions: up to 250 μM
KA-ARTD1 = test: Auto-ADP-ribosylation by click conjugation to biotin-azide reporter, KA-ARTD1; format: biochemical, human; conditions: NAD+ analogue as substrate; increasing concentrations
[1] = tested on: nuclear extracts from human embryonic kidney (HEK) 293T cells; test: Labeling of ADP-ribosylation protein targets in nuclear extracts; format: biochemical; conditions: HEK 293T nuclear extracts; for protein labeling in nuclear extracts, NAD+ analogue alone: endogenous ARTDs only, 5-Et-6-a-NAD+ 250 μM, 6-a-NAD+ 100 μM
In short: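 Nuclear extracts from human HEK 293T cells are treated with a modified NAD+ analogue (250 μM), either alone or with added KA-ARTD1. Parent 6-a-NAD+ alone on extract serves as the positive control for ADP-ribose detection. Labelled targets are detected by click chemistry with biotin–azide and immunoblot, using a Ponceau S-stained membrane as the loading control.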

[2] = molecular target: wild-type ARTD1 (WT-ARTD1) (Homo sapiens, UniProt P09874); test: Inhibition of ADP-ribose transfer to Histone H1 using 6-a-NAD+; format: biochemical
K903A ARTD1 (KA-ARTD1) = K903A ARTD1 (KA-ARTD1) (Homo sapiens, UniProt P09874, K903A); test: as above; format: biochemical
Sequence of K903A ARTD1 (KA-ARTD1) (P09874 whole entry K903A): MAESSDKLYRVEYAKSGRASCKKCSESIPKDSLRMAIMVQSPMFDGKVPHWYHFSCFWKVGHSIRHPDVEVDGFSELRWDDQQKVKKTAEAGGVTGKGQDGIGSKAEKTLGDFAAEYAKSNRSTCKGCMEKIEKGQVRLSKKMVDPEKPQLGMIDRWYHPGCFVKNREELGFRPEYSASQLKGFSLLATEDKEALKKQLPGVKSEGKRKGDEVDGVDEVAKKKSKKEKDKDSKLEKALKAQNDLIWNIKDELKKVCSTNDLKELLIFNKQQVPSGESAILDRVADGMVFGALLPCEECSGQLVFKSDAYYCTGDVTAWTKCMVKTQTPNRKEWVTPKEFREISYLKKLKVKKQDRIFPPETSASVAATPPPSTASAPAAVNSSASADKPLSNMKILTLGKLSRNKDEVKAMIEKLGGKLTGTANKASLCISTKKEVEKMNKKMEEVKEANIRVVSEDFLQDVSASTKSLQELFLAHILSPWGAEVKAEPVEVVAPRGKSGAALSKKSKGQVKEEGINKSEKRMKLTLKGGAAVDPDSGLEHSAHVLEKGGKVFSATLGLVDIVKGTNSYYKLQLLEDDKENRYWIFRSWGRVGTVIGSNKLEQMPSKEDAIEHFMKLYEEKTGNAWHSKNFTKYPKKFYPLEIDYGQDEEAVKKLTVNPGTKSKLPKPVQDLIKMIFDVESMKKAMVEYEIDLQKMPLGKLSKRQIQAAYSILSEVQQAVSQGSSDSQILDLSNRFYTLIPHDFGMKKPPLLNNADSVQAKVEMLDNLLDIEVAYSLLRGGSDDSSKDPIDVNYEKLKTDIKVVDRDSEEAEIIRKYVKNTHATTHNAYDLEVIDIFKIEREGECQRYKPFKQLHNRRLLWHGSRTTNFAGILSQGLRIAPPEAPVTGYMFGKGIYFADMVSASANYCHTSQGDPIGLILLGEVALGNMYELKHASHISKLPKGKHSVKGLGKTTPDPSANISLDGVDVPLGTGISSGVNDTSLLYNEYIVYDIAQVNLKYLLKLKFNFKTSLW

Sequence of wild-type ARTD1 (WT-ARTD1) (P09874 whole entry): as the sequence (P09874 whole entry K903A) above, with A903K counted along it

IC50 [2] [µM] | IC50 (K903A ARTD1 (KA-ARTD1)) [µM] | selectivity for KA-ARTD1 over WT-ARTD1 (K903A ARTD1 (KA-ARTD1); ratio of IC50 values WT-ARTD1 / KA-ARTD1) [fold] | Compound | modification of KA-ARTD2 (KA-ARTD2) | modification of WT-ARTD6 (WT-ARTD6) | modification of KA-ARTD6 (KA-ARTD6) | auto-ADPr (modification) of WT-ARTD1 (WT-ARTD1) | modification of WT-ARTD2 (WT-ARTD2) | auto-ADPr (modification) of KA-ARTD1 (KA-ARTD1) | protein labeling in nuclear extracts in the presence of KA-ARTD1 ([1]; 250 μM plus KA-ARTD1) | protein labeling in nuclear extracts, NAD+ analogue alone [1]
 |  |  | 5-Et-6-a-NAD^+ | conferred sensitivity | no modification | conferred sensitivity | no modification of WT-ARTD1 was detected | no modification | only mono-ADPr of KA-ARTD1; also recorded: resulted in auto-ADPr of KA-ARTD1 | extensive labeling | no labeling was detected
2360 ± 368 | 165 ± 11 | 14 | CCc1cncc(C(N)=O)c1 [5-ethyl-nicotinamide] |  |  |  |  |  |  |  | 
 |  |  | 6-alkyne-NAD^+ [6-a-NAD^+, reference compound] |  |  |  | extensive poly-ADPr of WT-ARTD1 |  | only mono-ADPr of KA-ARTD1 |  | labeling of several proteins
